Test results reported in ChEMBL document CHEMBL3616447, “Identification of novel PARP-1 inhibitors: Drug design, synthesis and biological evaluation” (Bioorg Med Chem Lett, 2015).

How the values were obtained:
[1] = molecular target: Poly [ADP-ribose] polymerase 1 (Homo sapiens, UniProt P09874); assay: Inhibition of PARP1 (unknown origin)
MCF7 = assay: Anticancer activity against human MCF7 cells after 96 hrs by MTT assay; type: functional; conditions: MCF7, 96 h
Method in brief: (§1)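 Human breast cancer lines: MCF-7 (wild type) and MDA-MB-436 (naturally carrying BRCA1 mutations, BRCA1-deficient). Cytotoxicity reported as CC50 in μM.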

[2] = Anticancer activity against human BRCA1-deficient MDA-MB-436 cells after 96 hrs by MTT assay; type: functional; conditions: MDA-MB-436, 96 h; method in brief: as §1

Sequence of Poly [ADP-ribose] polymerase 1 (P09874 whole entry): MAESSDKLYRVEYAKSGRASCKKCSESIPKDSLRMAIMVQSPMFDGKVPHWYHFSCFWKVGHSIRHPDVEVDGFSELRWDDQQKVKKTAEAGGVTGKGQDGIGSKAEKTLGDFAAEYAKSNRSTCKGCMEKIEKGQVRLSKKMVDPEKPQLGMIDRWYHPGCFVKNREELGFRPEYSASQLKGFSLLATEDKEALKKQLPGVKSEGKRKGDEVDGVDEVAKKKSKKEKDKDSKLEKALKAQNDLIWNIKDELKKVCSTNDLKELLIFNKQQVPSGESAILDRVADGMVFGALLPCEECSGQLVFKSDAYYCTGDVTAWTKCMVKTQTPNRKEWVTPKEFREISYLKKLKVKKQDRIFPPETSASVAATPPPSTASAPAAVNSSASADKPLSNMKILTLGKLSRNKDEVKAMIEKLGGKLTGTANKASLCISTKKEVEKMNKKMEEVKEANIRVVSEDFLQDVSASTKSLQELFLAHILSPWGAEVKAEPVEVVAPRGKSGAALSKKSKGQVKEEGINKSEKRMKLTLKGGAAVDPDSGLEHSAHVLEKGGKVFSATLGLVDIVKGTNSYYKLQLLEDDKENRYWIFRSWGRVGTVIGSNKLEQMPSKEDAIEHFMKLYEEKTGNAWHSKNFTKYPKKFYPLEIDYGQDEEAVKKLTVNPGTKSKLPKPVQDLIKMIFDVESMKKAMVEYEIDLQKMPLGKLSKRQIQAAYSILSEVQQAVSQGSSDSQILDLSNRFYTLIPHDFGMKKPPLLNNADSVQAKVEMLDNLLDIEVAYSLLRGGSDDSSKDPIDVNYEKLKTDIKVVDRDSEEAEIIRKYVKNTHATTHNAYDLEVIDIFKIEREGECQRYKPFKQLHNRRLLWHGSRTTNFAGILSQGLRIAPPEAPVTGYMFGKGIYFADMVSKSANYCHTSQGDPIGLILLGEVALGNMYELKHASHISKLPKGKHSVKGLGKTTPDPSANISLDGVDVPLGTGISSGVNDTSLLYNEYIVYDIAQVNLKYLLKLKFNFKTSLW

Row | Compound | IC50 [1] [µM] | CC50 (MCF7) [µM] | CC50 [2] [µM]
1 | CCCNCc1ccc(-c2[nH]c3cccc4c3c2C(=O)NNC4=O)cc1 |  | 101 | 
2 | CNCc1ccc(-c2cc3c4c(c[nH]c4c2)C(=O)NNC3=O)cc1 |  | 1240 | 
3 | CCCNCc1ccc(-c2cc3c4c(c[nH]c4c2)C(=O)NNC3=O)cc1 | 0.138 | 5560 | 112
4 | CCCCNCc1ccc(-c2cc3c4c(c[nH]c4c2)C(=O)NNC3=O)cc1 | 0.0354 | 237 | 68.8
5 | CNCc1ccc(-c2[nH]c3cc(F)cc4c3c2CCNC4=O)cc1 [RUCAPARIB] |  | 19.5 | 3

Continued, in another order:

Row | IC50 [1] [µM] | Compound | CC50 (MCF7) [µM] | CC50 [2] [µM]
6 | 2.7 | CNCc1ccc(-c2[nH]c3cccc4c3c2C(=O)NNC4=O)cc1 | 83.1 | 11.3
7 | 11.3 | CC(C)NCc1ccc(-c2[nH]c3cccc4c3c2C(=O)NNC4=O)cc1 | 40.7 | 55.7
8 | 0.25 | CCCCNCc1ccc(-c2[nH]c3cccc4c3c2C(=O)NNC4=O)cc1 | 18 | 18.9
9 | 0.00664 | CNCc1ccc(-c2[nH]c3cc(F)cc4c3c2C(=O)NNC4=O)cc1 | 65.3 | 56.2
10 | 0.0035 | CCCNCc1ccc(-c2[nH]c3cc(F)cc4c3c2C(=O)NNC4=O)cc1 | 25.9 | 5.45
11 | 0.00242 | CCCCNCc1ccc(-c2[nH]c3cc(F)cc4c3c2C(=O)NNC4=O)cc1 |  | 114
12 | 0.465 | CC(C)NCc1ccc(-c2cc3c4c(c[nH]c4c2)C(=O)NNC3=O)cc1 | 1920 | 105
